Measurements as given in the M2OR odorant receptor database.

How the values were obtained:
Settings in all cases: stereoisomer not certain
[1] = molecular target: T1, UniProt Q8VF52
T1 sequence (whole entry): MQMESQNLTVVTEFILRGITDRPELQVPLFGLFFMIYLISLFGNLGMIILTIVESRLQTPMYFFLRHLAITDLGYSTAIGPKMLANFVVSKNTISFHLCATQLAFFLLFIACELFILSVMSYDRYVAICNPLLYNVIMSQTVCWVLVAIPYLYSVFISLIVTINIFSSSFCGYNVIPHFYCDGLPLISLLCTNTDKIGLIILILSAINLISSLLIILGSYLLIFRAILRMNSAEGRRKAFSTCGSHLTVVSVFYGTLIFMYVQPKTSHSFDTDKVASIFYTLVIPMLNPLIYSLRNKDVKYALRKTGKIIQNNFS
Procedure, shortened: (§1)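 Assay methods differ from source to source, frequently being transient luciferase assays in mammalian cell lines. For each receptor–molecule pair, the label responsive (active) applies when the original authors judged the measured signal statistically different from baseline, and non-responsive (inactive) applies otherwise.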

[2] = molecular target: T2, UniProt Q8VFM8
T2 sequence (whole entry): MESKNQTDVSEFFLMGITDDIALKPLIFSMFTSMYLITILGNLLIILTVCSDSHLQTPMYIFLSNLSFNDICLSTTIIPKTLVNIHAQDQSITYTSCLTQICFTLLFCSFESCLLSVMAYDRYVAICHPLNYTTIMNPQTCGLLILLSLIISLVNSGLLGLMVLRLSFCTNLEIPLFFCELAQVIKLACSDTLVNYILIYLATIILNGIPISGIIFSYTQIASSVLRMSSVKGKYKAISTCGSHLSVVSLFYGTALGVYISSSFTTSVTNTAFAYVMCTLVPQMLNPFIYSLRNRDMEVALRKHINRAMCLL
Procedure, shortened: as §1

[3] = molecular target: T3, UniProt Q8VFP5
T3 sequence (whole entry): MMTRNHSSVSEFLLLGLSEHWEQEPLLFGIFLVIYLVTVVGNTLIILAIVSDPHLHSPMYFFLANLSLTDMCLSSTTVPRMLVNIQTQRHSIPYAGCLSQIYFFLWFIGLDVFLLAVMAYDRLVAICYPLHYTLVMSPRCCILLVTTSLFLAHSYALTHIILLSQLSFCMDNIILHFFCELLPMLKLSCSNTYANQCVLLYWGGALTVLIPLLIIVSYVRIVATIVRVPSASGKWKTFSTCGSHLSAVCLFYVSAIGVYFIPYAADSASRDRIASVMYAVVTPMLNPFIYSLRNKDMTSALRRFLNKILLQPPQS
Procedure, shortened: as §1

[4] = molecular target: T4, UniProt Q8VG01
T4 sequence (whole entry): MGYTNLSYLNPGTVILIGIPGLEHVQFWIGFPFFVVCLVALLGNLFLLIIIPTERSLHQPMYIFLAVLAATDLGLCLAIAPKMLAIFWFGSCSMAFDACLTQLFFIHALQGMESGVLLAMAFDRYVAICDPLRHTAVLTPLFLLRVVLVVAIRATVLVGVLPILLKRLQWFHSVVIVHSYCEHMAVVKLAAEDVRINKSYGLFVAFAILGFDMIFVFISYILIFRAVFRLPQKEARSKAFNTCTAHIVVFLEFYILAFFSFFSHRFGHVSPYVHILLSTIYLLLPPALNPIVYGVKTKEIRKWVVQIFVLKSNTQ
Procedure, shortened: as §1

[5] = molecular target: T5, UniProt Q8VG27
T5 sequence (whole entry): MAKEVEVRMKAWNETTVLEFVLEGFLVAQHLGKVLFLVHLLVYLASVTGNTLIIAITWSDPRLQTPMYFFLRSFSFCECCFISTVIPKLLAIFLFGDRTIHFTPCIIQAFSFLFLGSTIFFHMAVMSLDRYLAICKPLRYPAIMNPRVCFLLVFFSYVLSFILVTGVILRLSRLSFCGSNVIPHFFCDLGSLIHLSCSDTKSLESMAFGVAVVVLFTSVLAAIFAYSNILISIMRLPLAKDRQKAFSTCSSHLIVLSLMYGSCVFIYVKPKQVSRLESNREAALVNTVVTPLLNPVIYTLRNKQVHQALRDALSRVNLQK
Procedure, shortened: as §1

[6] = molecular target: T6, UniProt Q8VFG6
T6 sequence (whole entry): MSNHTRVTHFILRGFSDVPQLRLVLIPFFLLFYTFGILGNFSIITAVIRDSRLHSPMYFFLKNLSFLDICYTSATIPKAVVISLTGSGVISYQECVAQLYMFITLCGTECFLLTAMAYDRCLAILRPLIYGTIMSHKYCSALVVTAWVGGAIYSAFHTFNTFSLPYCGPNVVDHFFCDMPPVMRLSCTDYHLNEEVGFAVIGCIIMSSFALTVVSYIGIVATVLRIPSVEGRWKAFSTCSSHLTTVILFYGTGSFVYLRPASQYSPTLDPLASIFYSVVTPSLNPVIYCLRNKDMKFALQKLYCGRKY
Procedure, shortened: as §1

[7] = molecular target: T7, UniProt Q8VFZ6
T7 sequence (whole entry): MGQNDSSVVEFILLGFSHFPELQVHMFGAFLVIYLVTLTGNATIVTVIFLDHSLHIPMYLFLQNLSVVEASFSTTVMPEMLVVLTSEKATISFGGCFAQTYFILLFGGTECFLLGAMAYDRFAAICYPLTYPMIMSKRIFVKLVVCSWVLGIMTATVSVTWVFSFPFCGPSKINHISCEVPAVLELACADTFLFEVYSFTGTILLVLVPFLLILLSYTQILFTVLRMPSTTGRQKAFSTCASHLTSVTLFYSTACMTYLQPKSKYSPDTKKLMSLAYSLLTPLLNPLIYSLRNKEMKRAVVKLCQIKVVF
Procedure, shortened: as §1

[8] = molecular target: T8, UniProt Q8VG22
T8 sequence (whole entry): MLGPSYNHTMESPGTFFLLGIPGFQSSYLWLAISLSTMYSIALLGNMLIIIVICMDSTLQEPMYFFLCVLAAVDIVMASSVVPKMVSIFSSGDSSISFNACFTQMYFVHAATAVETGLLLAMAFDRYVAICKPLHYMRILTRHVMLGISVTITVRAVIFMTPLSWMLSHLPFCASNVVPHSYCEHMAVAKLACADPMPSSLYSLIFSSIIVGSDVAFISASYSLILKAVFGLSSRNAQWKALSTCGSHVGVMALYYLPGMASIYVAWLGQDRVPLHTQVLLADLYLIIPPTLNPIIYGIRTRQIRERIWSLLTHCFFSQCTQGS
Procedure, shortened: as §1

[9] = molecular target: T9, UniProt Q8VG49
T9 sequence (whole entry): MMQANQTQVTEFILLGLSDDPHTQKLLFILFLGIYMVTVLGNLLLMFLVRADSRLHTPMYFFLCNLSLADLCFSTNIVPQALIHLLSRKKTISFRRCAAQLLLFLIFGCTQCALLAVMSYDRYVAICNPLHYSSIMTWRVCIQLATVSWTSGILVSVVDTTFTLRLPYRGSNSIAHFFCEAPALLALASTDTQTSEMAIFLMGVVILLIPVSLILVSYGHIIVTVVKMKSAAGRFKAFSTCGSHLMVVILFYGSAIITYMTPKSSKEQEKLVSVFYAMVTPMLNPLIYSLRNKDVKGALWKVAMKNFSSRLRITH
Procedure, shortened: as §1

[10] = molecular target: UniProt Q8VG28
Procedure, shortened: as §1

Measured: odorant receptor agonist call

Sequence of UniProt Q8VG28 (Q8VG28 as listed by the source): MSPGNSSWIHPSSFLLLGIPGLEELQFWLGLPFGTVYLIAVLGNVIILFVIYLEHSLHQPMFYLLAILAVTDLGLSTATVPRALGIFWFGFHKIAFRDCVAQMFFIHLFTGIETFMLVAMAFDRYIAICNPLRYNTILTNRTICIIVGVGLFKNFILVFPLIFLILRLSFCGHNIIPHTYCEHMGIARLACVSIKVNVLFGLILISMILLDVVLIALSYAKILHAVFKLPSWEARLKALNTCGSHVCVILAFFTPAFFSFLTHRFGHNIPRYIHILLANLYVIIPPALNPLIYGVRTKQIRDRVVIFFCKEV

Cc1ccc(OC(=O)Cc2ccccc2)cc1
inactive: [1] | [2] | [3] | [4] | [5]

C=CCOC(=O)Cc1ccccc1
active: [6] | [7]
not listed: [10]
inactive: all other assays above

O=Cc1ccc2c(c1)OCO2
inactive: [1] | [2] | [3] | [4] | [5]

OCc1ccc2c(c1)OCO2
inactive: [1] | [2] | [3] | [4] | [5]

CC(C=O)Cc1ccc2c(c1)OCO2 (stereo unspecified)
inactive: [1] | [2] | [3] | [4] | [5]

O=c1cc(O)c2ccccc2o1
active: [8]
not listed: [10]
inactive: all other assays above

CCCCCCC(Br)C(=O)O (stereo unspecified)
active: [4]
inactive: [1] | [2] | [3] | [5]

O=C(O)CCCCCCCBr
active: [10]

O=CC=Cc1ccccc1
inactive: [1] | [2] | [3] | [4] | [5]

CCC1CCC(=O)O1 (stereo unspecified)
inactive: [1] | [6] | [7] | [4] | [8] | [9]

COc1ccc(C=O)cc1
inactive: [1] | [2] | [3] | [4] | [5]

Oc1ccccc1Br
inactive: [1] | [2] | [3] | [4] | [5]

C=C(C)C1CC=C(C=O)CC1 (stereo unspecified)
inactive: [1] | [2] | [3] | [4] | [5]

CCCCC(Br)C(=O)O (stereo unspecified)
inactive: [1] | [2] | [3] | [4] | [5]

O=Cc1ccccc1
inactive: [1] | [2] | [3] | [4] | [5]

CSSC
inactive: [1] | [2] | [3] | [4] | [5]

C=CCc1ccccc1
inactive: [1] | [6] | [7] | [4] | [8] | [9]
